# The list is not random: actives were taken first. Their share in the collection is about 3.1%.
# KCNK9 inh = blocks the human KCNK9 two-pore domain potassium channel; Q9NPC2; HEK293 KCNK9, FluxOR thallium flux fluorescence; stronger effect = lower value; B-score at 10 µM; 310,000 compounds, 1.2% hits; AID 488922;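 active means ratio B-score over 3 SD below the library mean, with starting fluorescence within 5 SD of its mean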;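 further: negative B-score means less thallium flux so channel inhibition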
# hERG rescue = hERG (human) protection from proarrhythmic block; AID 1511; activation (rescue from dofetilide block), less the hit threshold, % at 10 µM; CHO-hERG, FluxOR thallium flux, dofetilide IC70 present; 310,000 compounds, 0.51% hits; Q12809;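 active means activation above the mean of controls blocked by dofetilide plus 5 SD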;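 further: thallium influx through hERG after potassium depolarization seen as dye fluorescence rise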
# KCNQ1 pot = potentiators or activators of human KCNQ1 potassium channel | P51787 | CHO-K1 KCNQ1, thallium flux FluxOR fluorescence; stronger effect = higher value | B-score at 10 µM | 310,000 compounds, 0.35% hits | AID 2648;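 active means fluorescence ratio B-score, a plate-corrected score, at least three library SD, with initial intensity B-score within 5 SD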
#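 Test system: CHO-K1 cells stably expressing KCNQ1 / Medium: assay buffer / Also added: depolarizing K+/Tl+ stimulus, K2SO4 and Tl2SO4 each 12.5 mM in 5x stock / Incubation: 90 min dye loading and 20 min compound exposure, both at room temperature / Signal: thallium influx via FluxOR fluorescence, kinetic imaging / Evaluation: B score of baseline-normalized fluorescence ratio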
# KCNK3 inh = human KCNK3 channel inhibition, primary screen. O14649. CHO-KCNK3 thallium flux, FluxOR fluorescence; stronger effect = lower value. B-score at 10 µM. 340,000 compounds, 0.84% hits. AID 602410;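 active means B-score under library mean minus 4 SD, starting fluorescence ratio at most library mean plus 5 SD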;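 further: more negative B-score means stronger inhibition of thallium flux through KCNK3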
# KCNQ1 inh = human KCNQ1 channel inhibition; CHO-K1 KCNQ1, FluxOR thallium flux fluorescence; stronger effect = higher value; B-score at 10 µM; 310,000 compounds, 1.3% hits; AID 2642;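 active means compounds whose thallium flux B-score, printed positive for inhibition, exceeds three library SD while starting fluorescence stays within three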;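 further: channel opened by potassium depolarization with thallium stimulus after 20 min compound exposure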
# * hit, by the source's call; i = inactive; . = not tested or not shown.
SMILES,KCNK9 inh,hERG rescue,KCNQ1 pot,KCNK3 inh,KCNQ1 inh
c1ccc(CN(Cc2cccs2)C(c2cccs2)c2nnnn2C2CCCC2)cc1 (stereo not drawn),-7.5*,-7,i,i,i
CC(C)C1C(c2ccccc2)NC(c2ccccc2)CC1(O)c1ccc(F)cc1 (stereo not drawn),i,-19,i,i,7*
CCN(CC)C(=O)CC(c1ccccc1)c1ccco1 (stereo not drawn),i,-11,i,i,i
CCN(CC)CCN1C(=O)c2oc3ccccc3c(=O)c2C1c1ccccc1 (stereo not drawn),i,-12,i,i,i
CCOc1cc(-c2nc(C)c(C(C)=O)n2O)ccc1OCC(=O)Nc1cccc(C)c1,i,-20,i,i,i
O=C(NCc1ccco1)c1ccc(S(=O)(=O)N2CCCc3ccccc32)cc1,-6.9*,-9,i,i,i
O=C(Nc1ccccc1C(=O)O)c1cncc(Br)c1,i,6.6*,i,i,i
CC(Nc1ncnc2ccccc12)c1ccccc1 (stereo not drawn),i,-18,i,i,6*
Cc1ncc(CO)c(/C=N/NC(=S)Nc2cccc(Cl)c2)c1O,i,-31,i,i,6*
Oc1ccc(-c2nc3ccc4ccccc4c3c3c2CCC3)cc1O,i,-10,i,i,i
C=CCNc1nnc(Cc2ccc(C(C)C)cc2)c(=O)[nH]1,i,-5,i,i,i
C=C(C)CN(CC)C(=O)CSc1ccc(S(=O)(=O)N2CCN(C)CC2)cn1,.,.,.,i,.
CCC(C)n1c(SCC(=O)Nc2cc(C)on2)nc2ccccc2c1=O (stereo not drawn),i,-5,i,i,i
CC(C)N1C(=O)/C(=C/c2nc3ccccc3c(=O)n2-c2ccccc2)c2ccccc21,i,-20,i,i,6*
COc1ccc(/C=C2\Sc3ccc(C(=O)NCCN4CCCCCC4)cc3N(C)C2=O)cc1,i,-19,i,i,9*
O=C(COC(=O)CC(c1ccccc1)c1ccccc1)Nc1cccc(F)c1,i,-13,i,i,i
Cc1csc(N/N=C/c2ccc([N+](=O)[O-])cc2)n1,i,1,9*,i,i
COCCn1c(SCC(=O)Nc2sccc2C(N)=O)nc2cc(Cl)ccc2c1=O,i,-14,i,-9.2*,i
O=C(Nc1cccc(F)c1)c1cccc2c1C(=O)N(C1CCCCC1)C2,-11*,-5,i,i,i
COc1cccc(NS(=O)(=O)NC(=O)c2c(C)[nH]c3ccccc23)c1,i,-4,i,i,i
Oc1[nH]c2c(Cl)cc(Cl)cc2c1N=NC(=S)NCC1CCCO1 (stereo not drawn),i,12*,52*,i,i
O=C(NCc1ccc2c(c1)OCO2)c1ccc(COc2cc(Cl)ccc2Cl)o1,i,-11,i,i,i
O=C(O)c1ccc2c(c1)C(=O)N(c1cc([N+](=O)[O-])ccn1)C2=O,i,5.2*,i,i,i
CCCOc1cccc(C2C(C(=O)c3ccco3)=C(O)C(=O)N2c2nnc(C)s2)c1 (stereo not drawn),i,-16,i,i,i
CC(OC(=O)CNC(=O)c1sc2ccccc2c1Cl)C(=O)NC1(C#N)CCCCC1 (stereo not drawn),.,.,.,i,.
SMILES,KCNK9 inh,hERG rescue,KCNQ1 pot,KCNK3 inh,KCNQ1 inh
O=C(NC(Cc1ccccc1)C(=O)O)/C(=C/c1ccco1)NC(=O)c1cccc([N+](=O)[O-])c1 (stereo not drawn),i,53*,i,i,i
CC(C)Cc1ccc(C(C)C(=O)Nc2ncccn2)cc1 (stereo not drawn),i,-5,i,i,i
O=C(NC(=S)Nc1ccccc1)c1cccs1,i,10*,11*,i,i
Cc1ccc(CNC(=O)c2ccc(Cn3nc(C)c(Cl)c3C)o2)cc1,-7*,-18,i,i,i
Cc1ccc2c(c1)[C@H]1[C@H](CO2)[C@H](c2ccccc2)[C@]2(C)C(=O)Nc3cc(F)ccc3C(=O)N12,.,.,.,i,.
Nc1[nH]c(=O)[nH]c(=O)c1N=Nc1ccc(C(=O)O)cc1,i,-4,i,i,i
CCC(=O)Nc1cccc(-c2csc(-c3ccccc3)n2)c1,-7.4*,-10,i,i,i
CCCCC[C@@H](/C=C/C1C(=O)C=C[C@H]1C/C=C\CCCC(=O)O)OC(C)=O (stereo partly drawn),.,.,.,i,.
O=C(c1ccco1)N(CCC(c1ccccc1)c1ccco1)Cc1ccccc1 (stereo not drawn),-7.2*,-16,i,i,i
CCN(CC)c1nc(C(F)(F)F)nc2c1nnn2Cc1ccccc1,i,-6,i,i,6*
CCn1c(SCC(=O)NC(=O)NCc2ccco2)nc2sc(C)c(C)c2c1=O,i,9.2*,12*,i,i
CCOC(=O)CC1C(=O)NCCN1S(=O)(=O)c1ccc(NC(C)=O)cc1 (stereo not drawn),i,1,i,i,i
COc1cc(-c2csc(CCn3nc(C)cc3C)n2)cc(OC)c1OC,-6.7*,-13,i,i,i
COc1cc(NC(=O)c2ccc(S(=O)(=O)N(C)c3ccccc3)cc2)cc(OC)c1,.,.,.,-9.1*,.
COCCCn1c(=S)[nH]c2sc3c(c2c1=O)CCCS3,i,19*,i,i,i
O=C(O)C(c1ccccc1)C1(O)CC2CCC1C2 (stereo not drawn),.,.,.,i,.
CCC(c1nnnn1CCc1ccccc1)N(Cc1ccco1)Cc1cc2c(C)ccc(C)c2[nH]c1=O (stereo not drawn),-7.3*,-9,i,i,i
O=C(COC(=O)CC(c1ccccc1)c1ccccc1)Nc1ccc(F)c(F)c1,i,-18,i,.,6*
Cc1ccc(C)n1-c1sc2c(c1C#N)CCC(C)C2 (stereo not drawn),-7.4*,-5,i,i,i
COc1cc2c(oc(=O)c3cc(C)cc(OC)c32)c2c(C3OC(C)C(O)C(C)(O)C3O)ccc(O)c12 (stereo not drawn),.,.,.,i,.
CCOC(=O)C1=C(C)N2C(=C(C#N)[C@@H]1c1ccc(C(=O)OC)cc1)SC[C@@]2(O)C(C)(C)C,i,-20,i,i,6*
CC(C)Oc1ccc(C(=O)Nc2ccc(S(=O)(=O)N3CCN(C)CC3)cc2)cc1,-7.3*,-11,i,i,i
CN(C(=O)CSc1nc2ccccc2o1)C1CCCCC1,.,.,.,i,.
O=[N+]([O-])c1cc(Cl)cc(/C=N/Nc2nc3ccccc3s2)c1O,i,-8,i,i,6*
COc1cccc(N2CCN(c3ccc4nnc(CCC(=O)Nc5ncccc5C)n4n3)CC2)c1,i,-18,i,i,i
CCN(CC(=O)Nc1cc(Cl)ccc1C)C(=O)c1ccc2c(c1)NC(=O)C(C)S2 (stereo not drawn),i,-18,i,i,i
O=C(NCC1CCN(Cc2ccccc2F)CC1)Nc1cccc(Br)c1,i,-8,i,i,i
CCOC(=O)Cc1csc(NC(=O)COc2ccc(N(C)S(=O)(=O)c3ccc(C)cc3)cc2)n1,-6.8*,-14,i,i,i
O=C(NCC1(N2CCCCC2)CCCCC1)c1cccc(S(=O)(=O)Nc2ccc(F)cc2)c1,.,.,.,i,.

# Screening results as filed in PubChem BioAssay.
